Assay results pooled from the literature.
Target: STE20/SPS1-related proline-alanine-rich protein kinase (STK39, Homo sapiens, UniProt Q9UEW8)

| Compound | assay | setting | measurement | result |
| --- | --- | --- | --- | --- |
| Cc1nn(C)cc1-c1nc2c(N3CCN(Cc4ccc(Cl)cc4)CC3)c(Cl)cnc2[nH]1 | binding, competition with immobilised ligand | 1 µM | remaining binding | 100% |
| Nc1ncc(-c2nc(N3CCOCC3)nc(N3CCOCC3)n2)c(C(F)F)n1 | binding, competition with immobilised ligand | 10 µM | remaining binding | 70% |
| Cn1cncc1[C@](O)(COc1ccc(C#N)cc1-c1ccc(OC(F)(F)F)cc1)c1ccc(C#N)cc1 | cell-free assay, competition with immobilised ligand | 1 µM | remaining binding | 50% |
| CC(C)(C)c1cc(C=C(C#N)C#N)cc(Br)c1O | enzyme activity, inhibitor | 0.5 µM | remaining activity | 87.6% |
| N#CC1(c2ccccn2)CCN(Cc2cc(C(=O)O)c(=O)n3ccccc23)CC1 | cell-free assay, competition with immobilised ligand | 1 µM | remaining binding | 56% |
| O=c1[nH]c2ccccc2n1C1CCN(Cc2ccc(-c3[nH]c4cc5ncnc5cc4nc3-c3ccccc3)cc2)CC1 | cell-free assay | 0.5 µM | remaining signal | 98.2% |
| COc1cc(Nc2ncc(F)c(Nc3ccc4c(n3)NC(=O)C(C)(C)O4)n2)cc(OC)c1OC | binding | 10 µM | inhibition | 65% |
| COc1ncccc1-c1cnn2ccc(N3CCN(C(=O)OC(C)C)CC3)nc12 | binding, competition with immobilised ligand | 1 µM | remaining binding | 88% |
